For four molecules, IC50, inhibition and Activity results are on record in ChEMBL document CHEMBL4033792, “Structure-Activity Relationship in Monosaccharide-Based Toll-Like Receptor 4 (TLR4) Antagonists” (J Med Chem, 2018).

Data set [1] deals with Toll-like receptor 4 (Homo sapiens, UniProt O00206). As to the kind of experiment: Antagonist activity at human TLR4 expressed in HEK blue cells assessed as inhibition of LPS-induced NF-kappaB activation-mediated SEAP production preincubated for 30 mins followed by LPS addition measured after overnight incubation in absence of light by NF-kappaB reporter gene assay. It is filed as cell-based. Summed up: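 HEK-Blue hTLR4 cells (stably expressing hTLR4, hMD-2, hCD14 and an NF-κB/AP-1-driven SEAP reporter) seeded at 4 × 10^4/well, incubated overnight at 37 °C. Compound (in water or DMSO–H2O 1:1) added 30 min before 100 ng/mL E. coli O55:B5 LPS, then overnight incubation. Supernatant SEAP read with pNPP, 2–4 h in the dark at room temperature, OD 405 nm. Normalized to LPS alone; four-parameter logistic fit for IC50; ≥3 independent experiments.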
A general note: A reporter such as luciferase makes a cellular process visible.

The subject of data set [2] is THP-1. As to the kind of experiment: Cytotoxicity against human THP1 cells assessed as reduction in cell viability up to 10 uM after 24 hrs in presence of LPS by MTT asssay. It is filed as cell-based. Particulars: thp-1, 24 h. Summed up:
(§1)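 THP-1 monocytes in RPMI with 10% heat-inactivated FBS, used at 0.5 × 10^6 cells/mL. Cells exposed to compounds at 0–10 μM, with or without LPS (100 ng/mL), for up to 24 h. Viability read by MTT assay.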

For data set [3], the system named is THP-1. As to the kind of experiment: Cytotoxicity against human THP1 cells assessed as reduction in cell viability up to 10 uM after 24 hrs in absence of LPS by MTT asssay. The data set is classed as cell-based. Particulars: thp-1, 24 h. Summed up: as §1
Data set [4] is described as follows: Cytotoxicity against HEK-Blue cells assessed as reduction in cell viability at 10 uM after overnight incubation by MTT assay. It is filed as cell-based. Particulars: human. The method in brief:
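MTT viability assay in HEK-Blue hTLR4 cells seeded at 4 × 10^4/well in phenol red-free DMEM and incubated overnight. Cells then treated overnight with the highest compound concentration used in the activity assays (10 μM). MTT (5 mg/mL in PBS) added for 3 h; formazan dissolved in 0.1 N HCl/2-propanol; absorbance 570 nm. Normalized to untreated (PBS) control; mean ± SEM of three independent experiments.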
On the technique in general: Formazan colour is commonly taken as a measure of viable cells.

Data set [5] addresses Toll-like receptor 4 (Mus musculus) (UniProt Q9QUK6). As to the kind of experiment: Antagonist activity at TLR4 in mouse RAW blue cells assessed as inhibition of LPS-induced NF-kappaB activation-mediated SEAP production preincubated for 30 mins followed by LPS addition measured after 16 hrs by NF-kappaB reporter gene assay.
For data set [6] the target is unchanged. Nature of the data set: Agonist activity at TLR4 in mouse RAW blue cells assessed as increase in NF-kappaB activation-mediated SEAP production up to 10 uM measured after 20 hrs by SEAP reporter gene assay.
Data set [7] shares this target. Nature of the data set: Antagonist activity at TLR4 in mouse RAW blue cells assessed as inhibition of LPS-induced NF-kappaB activation-mediated SEAP production up to 10 uM preincubated for 30 mins followed by LPS addition measured after 16 hrs by NF-kappaB reporter gene assay.

The term IC50 denotes the concentration that inhibits the measured activity by half.

Molecules are shown by their SMILES. The source made the active and inactive calls. The calls are words filed in the database; no cut-off is given here.

Sequence of Toll-like receptor 4 (O00206 whole entry): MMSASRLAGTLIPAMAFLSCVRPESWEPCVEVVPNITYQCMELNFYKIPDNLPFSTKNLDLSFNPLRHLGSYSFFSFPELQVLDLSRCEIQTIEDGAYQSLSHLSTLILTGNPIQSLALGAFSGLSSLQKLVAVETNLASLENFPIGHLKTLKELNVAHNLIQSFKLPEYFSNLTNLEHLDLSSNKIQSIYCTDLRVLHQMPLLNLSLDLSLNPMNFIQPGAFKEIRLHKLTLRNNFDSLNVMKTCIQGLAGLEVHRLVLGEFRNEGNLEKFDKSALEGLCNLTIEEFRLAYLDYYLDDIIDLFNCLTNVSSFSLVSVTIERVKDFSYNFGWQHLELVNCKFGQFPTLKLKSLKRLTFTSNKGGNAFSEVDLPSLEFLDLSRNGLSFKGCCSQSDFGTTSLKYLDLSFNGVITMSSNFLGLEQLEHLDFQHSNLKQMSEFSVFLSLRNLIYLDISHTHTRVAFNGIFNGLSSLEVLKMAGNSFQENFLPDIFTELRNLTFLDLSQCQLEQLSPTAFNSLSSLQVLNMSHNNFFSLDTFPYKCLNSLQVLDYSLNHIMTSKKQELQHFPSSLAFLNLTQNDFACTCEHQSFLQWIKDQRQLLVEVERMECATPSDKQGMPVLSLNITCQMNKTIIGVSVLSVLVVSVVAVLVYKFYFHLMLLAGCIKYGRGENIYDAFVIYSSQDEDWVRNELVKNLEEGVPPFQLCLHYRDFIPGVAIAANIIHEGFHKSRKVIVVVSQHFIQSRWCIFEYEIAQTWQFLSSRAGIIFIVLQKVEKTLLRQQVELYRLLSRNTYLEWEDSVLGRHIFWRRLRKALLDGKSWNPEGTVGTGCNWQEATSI
Sequence of Toll-like receptor 4 (Mus musculus) (Q9QUK6 whole entry, looked up): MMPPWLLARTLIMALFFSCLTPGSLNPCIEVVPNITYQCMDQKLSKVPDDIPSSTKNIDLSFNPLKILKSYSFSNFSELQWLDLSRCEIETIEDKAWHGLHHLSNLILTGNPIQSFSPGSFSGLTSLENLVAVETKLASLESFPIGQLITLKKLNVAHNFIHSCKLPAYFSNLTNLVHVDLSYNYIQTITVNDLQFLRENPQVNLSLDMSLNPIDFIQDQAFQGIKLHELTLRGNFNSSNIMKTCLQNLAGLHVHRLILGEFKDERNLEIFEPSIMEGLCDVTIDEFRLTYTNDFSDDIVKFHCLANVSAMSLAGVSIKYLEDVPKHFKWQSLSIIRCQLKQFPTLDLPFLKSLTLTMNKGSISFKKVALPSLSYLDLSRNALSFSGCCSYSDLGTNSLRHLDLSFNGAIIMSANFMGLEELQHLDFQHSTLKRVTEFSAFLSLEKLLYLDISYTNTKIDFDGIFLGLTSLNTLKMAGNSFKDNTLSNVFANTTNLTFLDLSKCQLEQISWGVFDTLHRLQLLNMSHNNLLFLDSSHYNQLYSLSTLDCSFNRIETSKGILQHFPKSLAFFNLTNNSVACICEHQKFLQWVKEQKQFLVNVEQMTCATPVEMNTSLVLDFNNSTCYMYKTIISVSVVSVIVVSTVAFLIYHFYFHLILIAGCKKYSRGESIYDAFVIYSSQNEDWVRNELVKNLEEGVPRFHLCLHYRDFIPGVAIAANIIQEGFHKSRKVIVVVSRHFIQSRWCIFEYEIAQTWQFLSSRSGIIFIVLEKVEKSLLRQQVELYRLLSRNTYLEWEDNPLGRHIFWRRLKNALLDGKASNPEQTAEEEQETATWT

As to `CCCCCCCCCCCC(=O)N[C@H]1[C@@H](OP(=O)([O-])O)O[C@H](CO)[C@@H](OP(=O)([O-])O)[C@@H]1OC(=O)CCCCCCCCCCC.[Na+].[Na+]`, the IC50 was found to be 0.63 µM in data set [1] and 1.7 µM in data set [5]. The inhibition result in data set [1] is “Dose-dependent effect”. Also, the Activity entry in data set [2] is recorded as “Non-Toxic”; in data set [3] it was “Non-Toxic”; in data set [4], “Non-Toxic”; in data set [6] it was “Not Active”.
On to `CCCCCCCCCCCCCC(=O)N[C@H]1[C@@H](OP(=O)(O)O)O[C@H](CO)[C@@H](OP(=O)(O)O)[C@@H]1OC(=O)CCCCCCCCCCCCC`, for which the IC50 in data set [1] was found to be 2 µM; in data set [5], 7.7 µM. Also, the inhibition entry in data set [1] was “Dose-dependent effect”. Moreover, the Activity entry in data set [2] is given as “Non-Toxic”; in data set [3] it was “Non-Toxic”; in data set [6], “Not Active”.
Take `CCCCCCCCCC(=O)N[C@H]1[C@@H](OP(=O)([O-])O)O[C@H](CO)[C@@H](OP(=O)([O-])O)[C@@H]1OC(=O)CCCCCCCCC.[Na+].[Na+]`: the IC50 in data set [1] is 5.45 µM; in data set [5] it was 42 µM. Moreover, the inhibition entry in data set [1] was “Dose-dependent effect”. In addition, the Activity entry in data set [2] is “Non-Toxic”; in data set [3], “Non-Toxic”; in data set [4] it was “Non-Toxic”; in data set [6] it was “Not Active”.
On to `CCCCCCCCCCCCCCCC(=O)N[C@H]1[C@@H](OP(=O)([O-])O)O[C@H](CO)[C@@H](OP(=O)([O-])O)[C@@H]1OC(=O)CCCCCCCCCCCCCCC.[Na+].[Na+]`, for which the Activity result in data set [2] was “Non-Toxic”; in data set [3], “Non-Toxic”; in data set [4], “Non-Toxic”; in data set [6], “Not Active”. In addition, the inhibition result in data set [7] is “inactive”.
